Experiments:
[1] = biological target: T1, Histamine H4 receptor (Homo sapiens, UniProt Q9H3N8); assay: Displacement of [3H]histamine from human histamine H4 receptor transfected in SK-N-MC cells
[2] = biological target: T1, Histamine H4 receptor; assay: Activity at human histamine H4 receptor transfected in SK-N-MC cells by cAMP assay; format: functional, cell-based
Outline: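 Colorimetric cAMP read-out in SK-N-MC cells stably expressing the human H4 receptor together with a CRE-β-galactosidase reporter gene, used to measure functional activity.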

[3] = biological target: T1, Histamine H4 receptor; assay: Agonist activity at human histamine H4 receptor transfected in SK-N-MC cells; format: functional, cell-based
[4] = biological target: T1, Histamine H4 receptor; conditions: SK-N-MC, 100 nM
[5] = biological target: T1, Histamine H4 receptor; conditions: SK-N-MC, 300 nM
[6] = biological target: T1, Histamine H4 receptor; conditions: SK-N-MC, 1 uM
[7] = biological target: T2, Histamine H1 receptor (Homo sapiens, UniProt P35367); assay: Displacement of [3H]mepyramine from human histamine H1 receptor
T2 sequence (P35367 whole entry): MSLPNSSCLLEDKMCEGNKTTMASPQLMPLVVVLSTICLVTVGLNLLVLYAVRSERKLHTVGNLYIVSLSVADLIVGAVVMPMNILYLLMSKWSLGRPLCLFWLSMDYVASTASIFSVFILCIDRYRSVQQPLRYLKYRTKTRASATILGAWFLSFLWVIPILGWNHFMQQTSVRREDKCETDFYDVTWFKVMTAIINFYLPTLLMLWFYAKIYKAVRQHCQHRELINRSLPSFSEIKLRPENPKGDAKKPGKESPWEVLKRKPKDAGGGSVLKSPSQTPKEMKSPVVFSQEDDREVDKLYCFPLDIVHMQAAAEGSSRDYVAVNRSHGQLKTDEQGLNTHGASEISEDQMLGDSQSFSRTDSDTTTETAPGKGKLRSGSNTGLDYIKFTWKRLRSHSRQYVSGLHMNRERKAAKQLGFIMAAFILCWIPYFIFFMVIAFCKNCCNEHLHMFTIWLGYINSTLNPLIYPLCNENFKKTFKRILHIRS

[8] = biological target: Histamine H2 receptor (Homo sapiens, UniProt P25021); assay: Displacement of [3H]APT from human histamine H2 receptor transfected in COS7 cells; format: cell-based, COS-7
Histamine H2 receptor, sequence (P25021 whole entry): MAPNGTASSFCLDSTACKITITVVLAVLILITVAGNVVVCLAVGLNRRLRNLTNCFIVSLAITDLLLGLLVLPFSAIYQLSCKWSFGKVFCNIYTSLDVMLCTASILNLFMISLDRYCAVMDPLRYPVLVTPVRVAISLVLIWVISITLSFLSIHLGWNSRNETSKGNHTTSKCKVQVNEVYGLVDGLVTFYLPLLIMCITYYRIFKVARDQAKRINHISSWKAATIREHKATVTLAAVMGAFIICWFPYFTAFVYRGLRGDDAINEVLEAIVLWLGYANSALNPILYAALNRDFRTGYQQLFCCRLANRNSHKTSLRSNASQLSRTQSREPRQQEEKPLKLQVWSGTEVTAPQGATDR

[9] = biological target: Histamine H3 receptor (Homo sapiens, UniProt Q9Y5N1); assay: Displacement of [3H]histamine from human histamine H3 receptor transfected in SK-N-MC cells; format: cell-based
Histamine H3 receptor, sequence (Q9Y5N1 whole entry): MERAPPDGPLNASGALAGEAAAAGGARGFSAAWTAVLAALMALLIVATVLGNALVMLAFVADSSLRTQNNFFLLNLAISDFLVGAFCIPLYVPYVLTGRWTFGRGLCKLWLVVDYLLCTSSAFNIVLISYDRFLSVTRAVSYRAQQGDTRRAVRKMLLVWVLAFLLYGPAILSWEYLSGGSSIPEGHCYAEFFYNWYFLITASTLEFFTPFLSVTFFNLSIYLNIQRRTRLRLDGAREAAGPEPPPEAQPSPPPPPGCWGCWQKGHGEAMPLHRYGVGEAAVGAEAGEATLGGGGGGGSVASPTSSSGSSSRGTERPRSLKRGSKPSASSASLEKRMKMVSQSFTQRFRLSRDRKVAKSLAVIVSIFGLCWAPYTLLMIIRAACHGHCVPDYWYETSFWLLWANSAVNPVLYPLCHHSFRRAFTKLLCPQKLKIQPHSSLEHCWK
Outline: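 Homogenates of SK-N-MC cells stably expressing the human H3 receptor were used. Affinity was determined by radioligand displacement.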

[10] = biological target: T2, Histamine H1 receptor; assay: Activity at human histamine H1 receptor transfected in COS7 cells by NF-kappaB luciferase reporter assay; format: functional, cell-based, COS-7
[11] = biological target: T1, Histamine H4 receptor; conditions: SK-N-MC, 10 nM
[12] = biological target: T1, Histamine H4 receptor; conditions: SK-N-MC, 30 nM

T1 sequence (Q9H3N8 whole entry): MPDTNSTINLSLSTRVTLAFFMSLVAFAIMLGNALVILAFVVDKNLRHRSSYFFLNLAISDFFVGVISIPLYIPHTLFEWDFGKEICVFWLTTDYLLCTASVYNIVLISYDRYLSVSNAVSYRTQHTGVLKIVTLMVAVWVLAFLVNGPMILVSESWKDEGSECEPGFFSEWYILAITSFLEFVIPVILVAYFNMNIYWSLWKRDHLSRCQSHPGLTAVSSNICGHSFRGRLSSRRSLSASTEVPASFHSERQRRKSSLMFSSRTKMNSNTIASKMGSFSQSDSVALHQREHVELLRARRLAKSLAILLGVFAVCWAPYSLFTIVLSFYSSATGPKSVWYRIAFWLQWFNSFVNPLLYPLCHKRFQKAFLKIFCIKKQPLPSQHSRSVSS

Row | Compound | Ki [1] | EC50 [2] | Activity [3] | other results
1 | Clc1ccc2c(c1)N=C(N1CCOCC1)c1ccccc1N2 | > 10000 nM |  |  | 
2 | Clc1ccc2c(c1)N=C(N1CCCCC1)c1ccccc1N2 | > 10000 nM |  |  | 
3 | CN1CCN(C2=Nc3cc(Cl)ccc3Oc3ccc(F)cc32)CC1 | 191 nM | 81.3 nM | 1 | 
4 | Cc1ccc2c(c1)Oc1ccccc1C(N1CCN(C)CC1)=N2 | 79.4 nM | 105 nM | 1 | 
5 | CN1CCN(C2=Nc3ccc(Cl)cc3Oc3c(F)cccc32)CC1 | 30.9 nM | 20.4 nM | 1 | 
6 | CC(C)N1CCN(C2=Nc3cc(Cl)ccc3Oc3ccccc32)CC1 | 1070 nM |  |  | 
7 | CN1CCN(C2=Nc3cc(Cl)ccc3Oc3c(F)cccc32)CC1 | 27.5 nM | 14.8 nM | 1 | 
8 | CCN1CCN(C2=Nc3cc(Cl)ccc3Oc3ccccc32)CC1 | 288 nM |  |  | 
9 | CN1CCN(C2=Nc3cc(Cl)ccc3Oc3ccccc32)CC1 [ISOLOXAPINE] | 42.7 nM | 28.2 nM | 1 | 
10 | CN1CCN(C2=Nc3cc(Cl)ccc3Nc3ccccc32)CC1 |  |  |  | Bmax [4]: 996 fmol/mg; Bmax [5]: 899 fmol/mg; Bmax [6]: 987 fmol/mg
11 | Clc1ccc2c(c1)N=C(N1CCNCC1)c1ccccc1O2 | 324 nM |  |  | 
12 | CN1CCN(C2=Nc3ccccc3Oc3ccccc32)CC1 | 132 nM | 302 nM | 1 | 
13 | CN1CCN(C2=Nc3ccc(Cl)cc3Oc3ccccc32)CC1 |  |  | 1 | Ki [7]: 7.76 nM; Ki [8]: 8710 nM; Ki [9]: 9120 nM; EC50 [10]: 6.76 nM; Bmax [4]: 934 fmol/mg; Bmax [11]: 951 fmol/mg; Bmax [12]: 934 fmol/mg
14 | CN1CCN(C2=Nc3ccccc3Cc3ccccc32)CC1 [PERLAPINE] | 4790 nM |  |  | 
15 | CN1CCN(C2=Cc3ccccc3Oc3ccc(Cl)cc32)CC1 | > 10000 nM |  |  | 
16 | CN1CCN(C2=Nc3cc(Cl)ccc3N(C)c3ccccc32)CC1 | 1410 nM |  |  | 
17 | CN1CCN(C2=Nc3cc(Cl)ccc3Oc3cc(Cl)ccc32)CC1 | 309 nM | 102 nM | 1 | 
18 | CN1CCN(C2=Nc3ccc(Cl)cc3Oc3cc(F)ccc32)CC1 | 38.9 nM | 38.9 nM | 1 | 
19 | CN1CCN(C2=Nc3cc(Cl)ccc3Sc3ccccc32)CC1 [ISOCLOTHIAPINE] | 2040 nM |  |  | 
20 | OCCN1CCN(C2=Nc3cc(Cl)ccc3Nc3ccccc32)CC1 | 4680 nM |  |  | 
21 | CN1CCN(C2=Nc3ccccc3Oc3ccc(Cl)cc32)CC1 [LOXAPINE] | 4570 nM | 219 nM | 0.5 | 
22 | CN1CCN(C2=Nc3ccc(Cl)cc3Oc3c(Cl)cccc32)CC1 | 45.7 nM | 14.8 nM | 1 | 

— ChEMBL document CHEMBL1137432, “Characterization of the histamine H4 receptor binding site. Part 1. Synthesis and pharmacological evaluation of dibenzodiazepine derivatives” (J Med Chem, 2006)
